Experimental findings from ChEMBL document CHEMBL1145779, “Structure-activity relationship study and drug profile of N-(4-fluorophenylsulfonyl)-L-valyl-L-leucinal (SJA6017) as a potent calpain inhibitor” (J Med Chem, 2003) are described below.

Data set [1] in a line: Binding towards monkey plasma protein at 10 uM. The note with it: cercopithecidae. It is filed as ADME, cell-free. In outline: (§1)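 Test compound incubated at 10 or 100 μM with plasma from mouse, rat, monkey, dog and human. The filtrate was analysed, and binding was expressed as percent bound at each concentration.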
Data set [2] is described as follows: Binding towards monkey plasma protein at 100 uM. It counts as ADME, cell-free. Conditions: cercopithecidae. In outline:
as §1

The nature of data set [3]: Binding towards human plasma protein at 10 uM. It is filed as ADME, cell-free. In outline: as §1
A short description of data set [4]: Binding towards human plasma protein at 100 uM. It is filed as ADME, cell-free. Put shortly:
as §1

The species named for data set [5] is Canis familiaris. In words: Plasma protein binding towards dog plasma at 10 uM. It is filed as ADME, Canis lupus familiaris. In outline:
as §1

For data set [6], the species on record is Mus musculus. Description: Binding towards mouse plasma protein at 100 uM. It counts as ADME. In outline: as §1
For data set [7], the species on record is Rattus norvegicus. Description: Binding towards rat plasma protein at 10 uM. It is filed as ADME. Put shortly:
as §1

Data set [8] is filed under the species Rattus norvegicus. Description: Binding towards rat plasma protein at 100 uM. It counts as ADME. Put shortly: as §1
The target in the next data set is Cytochrome P450 2C19 (Homo sapiens, UniProt P33261). Description: Inhibition of Cytochrome P450 2C19. It is filed as ADME.
Another data set addresses Cathepsin B (Homo sapiens, UniProt P07858). In words: Inhibitory activity against Cathepsin B.
The next data set concerns the target Cytochrome P450 2C9 (Homo sapiens, UniProt P11712). Description: Inhibition of Cytochrome P450 2C9. It counts as ADME.
In the next data set the target is Coagulation factor X (Homo sapiens, UniProt P00742). In words: Inhibitory activity against Coagulation factor X.
The target in the next data set is T1, Coagulation factor VII (Homo sapiens, UniProt P08709).
T1 sequence (P08709 whole entry): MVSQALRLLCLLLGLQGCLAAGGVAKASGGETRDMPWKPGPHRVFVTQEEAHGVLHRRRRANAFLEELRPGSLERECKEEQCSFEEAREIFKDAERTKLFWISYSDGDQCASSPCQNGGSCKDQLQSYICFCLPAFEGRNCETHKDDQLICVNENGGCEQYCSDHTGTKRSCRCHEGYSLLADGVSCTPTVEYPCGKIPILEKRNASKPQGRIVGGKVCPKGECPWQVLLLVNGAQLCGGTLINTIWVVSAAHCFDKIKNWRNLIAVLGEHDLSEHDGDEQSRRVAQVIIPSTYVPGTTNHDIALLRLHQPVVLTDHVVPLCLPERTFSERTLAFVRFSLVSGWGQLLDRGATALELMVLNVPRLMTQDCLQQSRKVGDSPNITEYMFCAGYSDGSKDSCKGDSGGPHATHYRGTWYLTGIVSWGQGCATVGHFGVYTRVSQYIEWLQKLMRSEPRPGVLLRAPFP
Description: Inhibitory activity against coagulation factor VII.

The next data set concerns the target Chymotrypsinogen A (Bos taurus, UniProt P00766). Description: Inhibitory activity against Chymotrypsinogen.
The target in data set [9] is T2, Cytochrome P450 3A4 (Homo sapiens, UniProt P08684). Description: Inhibition of Cytochrome P450 3A4 as BFC substrate. It is filed as ADME.
Data set [10] deals with T2, Cytochrome P450 3A4. In words: Inhibition of Cytochrome P450 3A4 as BQ substrate. It counts as ADME.
The next data set addresses Cytochrome P450 2D6 (Homo sapiens, UniProt P10635). In words: Inhibition of Cytochrome P450 2D6. It is filed as ADME.
For another data set, the target named is T3, Caspase-1 (Homo sapiens, UniProt P29466).
T3 sequence (P29466 whole entry): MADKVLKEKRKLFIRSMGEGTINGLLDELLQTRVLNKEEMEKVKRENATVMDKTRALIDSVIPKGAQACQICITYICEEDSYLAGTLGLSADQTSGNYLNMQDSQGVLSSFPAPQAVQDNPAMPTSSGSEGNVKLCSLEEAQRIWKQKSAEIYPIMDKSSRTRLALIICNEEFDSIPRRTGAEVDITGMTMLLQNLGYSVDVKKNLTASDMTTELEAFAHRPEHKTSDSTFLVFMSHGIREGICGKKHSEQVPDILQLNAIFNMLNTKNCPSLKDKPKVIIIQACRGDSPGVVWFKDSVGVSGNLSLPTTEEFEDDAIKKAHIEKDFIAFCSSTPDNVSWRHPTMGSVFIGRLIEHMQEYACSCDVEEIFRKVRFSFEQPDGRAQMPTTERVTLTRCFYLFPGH
Description: Inhibitory activity against interleukin 1-beta converting enzyme (IL-1 beta converting enzyme).

The nature of data set [11]: The compound was tested for toxicity using human neuroblastoma SY5Y cells. It is filed as cell-based. Put shortly: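 Cytotoxicity was assessed in cultured human neuroblastoma SY5Y cells, alongside rat cerebellar granule neurons.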
The test system of another data set is Proteasome. In words: Inhibitory activity against proteasome. It counts as subcellular.
A further data set deals with Serine protease 1 (Homo sapiens, UniProt P07477). Description: Inhibitory activity against trypsin.
The target in a further data set is Prothrombin (Homo sapiens, UniProt P00734). In words: Inhibitory activity against thrombin.
The species named for data set [12] is Canis familiaris. Description: Plasma protein binding towards dog plasma at 100 uM. It counts as ADME, Canis lupus familiaris. Put shortly: as §1
The species entered for data set [13] is Mus musculus. Description: Binding towards mouse plasma protein at 10 uM. It counts as ADME. In outline: as §1

T2 sequence (P08684 whole entry): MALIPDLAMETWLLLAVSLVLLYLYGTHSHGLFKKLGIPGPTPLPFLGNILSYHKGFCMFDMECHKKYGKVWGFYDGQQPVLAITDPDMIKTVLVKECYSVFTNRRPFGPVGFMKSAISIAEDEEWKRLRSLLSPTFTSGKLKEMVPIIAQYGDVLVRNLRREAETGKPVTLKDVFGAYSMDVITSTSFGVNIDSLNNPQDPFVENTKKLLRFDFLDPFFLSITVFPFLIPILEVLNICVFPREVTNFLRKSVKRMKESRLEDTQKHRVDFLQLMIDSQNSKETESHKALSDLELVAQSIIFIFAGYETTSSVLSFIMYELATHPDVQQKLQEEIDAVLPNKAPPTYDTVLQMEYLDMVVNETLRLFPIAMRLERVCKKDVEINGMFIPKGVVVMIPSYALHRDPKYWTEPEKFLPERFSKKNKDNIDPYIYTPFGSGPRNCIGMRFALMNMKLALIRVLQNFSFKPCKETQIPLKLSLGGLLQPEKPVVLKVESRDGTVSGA
Cytochrome P450 2C9, sequence (P11712 whole entry): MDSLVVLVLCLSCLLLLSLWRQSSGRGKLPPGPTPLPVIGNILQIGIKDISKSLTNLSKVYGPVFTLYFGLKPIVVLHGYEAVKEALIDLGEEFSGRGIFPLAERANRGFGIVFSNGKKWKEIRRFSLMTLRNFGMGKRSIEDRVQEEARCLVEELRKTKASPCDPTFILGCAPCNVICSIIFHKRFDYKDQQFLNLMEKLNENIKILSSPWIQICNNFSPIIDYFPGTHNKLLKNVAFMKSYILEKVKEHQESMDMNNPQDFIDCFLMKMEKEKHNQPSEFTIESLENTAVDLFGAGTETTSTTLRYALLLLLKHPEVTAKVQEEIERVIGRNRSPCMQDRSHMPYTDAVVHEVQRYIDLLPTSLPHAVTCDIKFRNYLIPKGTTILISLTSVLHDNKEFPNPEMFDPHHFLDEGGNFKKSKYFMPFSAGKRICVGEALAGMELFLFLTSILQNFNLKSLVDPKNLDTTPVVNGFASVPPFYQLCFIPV
Coagulation factor X, sequence (P00742 41-179 limits assumed): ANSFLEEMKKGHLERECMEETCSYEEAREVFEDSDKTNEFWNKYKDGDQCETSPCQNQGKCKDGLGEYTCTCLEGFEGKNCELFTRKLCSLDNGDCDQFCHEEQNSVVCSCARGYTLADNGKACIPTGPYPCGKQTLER
Coagulation factor X, sequence (P00742 235-488 limits assumed): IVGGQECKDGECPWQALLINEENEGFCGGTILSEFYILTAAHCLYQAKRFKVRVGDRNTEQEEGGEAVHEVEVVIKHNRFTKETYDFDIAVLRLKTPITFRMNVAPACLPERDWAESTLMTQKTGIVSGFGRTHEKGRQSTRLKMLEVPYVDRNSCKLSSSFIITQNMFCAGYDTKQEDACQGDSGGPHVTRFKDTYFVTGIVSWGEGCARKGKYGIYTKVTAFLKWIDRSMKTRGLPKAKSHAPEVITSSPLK
Serine protease 1, sequence (P07477 whole entry): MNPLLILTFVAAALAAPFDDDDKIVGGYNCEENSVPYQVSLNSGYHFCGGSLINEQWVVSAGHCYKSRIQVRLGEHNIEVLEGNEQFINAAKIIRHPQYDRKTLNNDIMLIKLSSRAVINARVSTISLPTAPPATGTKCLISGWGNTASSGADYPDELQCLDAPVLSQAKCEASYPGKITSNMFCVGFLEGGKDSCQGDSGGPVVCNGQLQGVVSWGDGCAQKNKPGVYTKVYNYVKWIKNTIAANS
Cytochrome P450 2D6, sequence (P10635 whole entry): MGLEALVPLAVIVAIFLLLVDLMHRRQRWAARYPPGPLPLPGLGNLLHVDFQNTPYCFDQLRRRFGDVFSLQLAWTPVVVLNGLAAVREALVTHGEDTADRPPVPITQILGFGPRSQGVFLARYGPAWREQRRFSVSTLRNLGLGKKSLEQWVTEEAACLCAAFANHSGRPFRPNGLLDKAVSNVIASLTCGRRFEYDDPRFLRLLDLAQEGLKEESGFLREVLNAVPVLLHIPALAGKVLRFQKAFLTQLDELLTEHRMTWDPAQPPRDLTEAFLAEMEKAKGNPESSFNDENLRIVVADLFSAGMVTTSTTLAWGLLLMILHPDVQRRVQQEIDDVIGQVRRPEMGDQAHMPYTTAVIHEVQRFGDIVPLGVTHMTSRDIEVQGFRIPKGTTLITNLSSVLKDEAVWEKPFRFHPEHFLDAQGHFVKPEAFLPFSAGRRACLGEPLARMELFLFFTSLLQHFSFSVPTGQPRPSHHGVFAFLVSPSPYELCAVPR
Cytochrome P450 2C19, sequence (P33261 whole entry): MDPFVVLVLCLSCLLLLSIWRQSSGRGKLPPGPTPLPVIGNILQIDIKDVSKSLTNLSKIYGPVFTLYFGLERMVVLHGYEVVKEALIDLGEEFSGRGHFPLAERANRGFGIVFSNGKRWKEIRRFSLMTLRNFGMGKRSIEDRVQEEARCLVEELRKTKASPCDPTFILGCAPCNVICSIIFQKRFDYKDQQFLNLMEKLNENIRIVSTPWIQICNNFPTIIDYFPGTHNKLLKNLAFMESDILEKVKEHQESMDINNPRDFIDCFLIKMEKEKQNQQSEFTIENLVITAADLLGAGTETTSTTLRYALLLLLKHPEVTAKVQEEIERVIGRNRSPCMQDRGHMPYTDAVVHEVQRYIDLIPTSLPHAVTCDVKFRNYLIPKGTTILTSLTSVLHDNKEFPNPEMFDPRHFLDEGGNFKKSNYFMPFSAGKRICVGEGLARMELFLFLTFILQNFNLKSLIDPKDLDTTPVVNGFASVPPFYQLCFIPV

As for `CC(C)C[C@H](C=O)NC(=O)[C@@H](NS(=O)(=O)c1ccc(F)cc1)C(C)C`, the Binding in data set [1] stood at 95.1%; in data set [2], 90.5%; in data set [3], 95.4%; in [4], 91.6%; in the data set filed under Canis familiaris [5] it was 75.8%; in the data set listed under Mus musculus [6], 90.2%. The Binding in the data set listed under Rattus norvegicus [7] came to 89.9%; in the data set listed under Rattus norvegicus [8], 85.4%; in the data set listed under Canis familiaris [12], 66.8%; in the data set listed under Mus musculus [13], 89.9%. The IC50 at Cytochrome P450 2C19 was 177 µM; against Cathepsin B, 0.015 µM; against Cytochrome P450 2C9, 492 µM; against Coagulation factor X it was > 60 µM; against Coagulation factor VII, > 100 µM; at Chymotrypsinogen A, > 200 µM. Further, the IC50 on Cytochrome P450 3A4 [9] was 81 µM; at Cytochrome P450 3A4 [10], 531 µM; against Cytochrome P450 2D6 it was 291 µM; at Caspase-1, > 100 µM; with Proteasome, > 200 µM; on Serine protease 1, > 100 µM. Also, at Prothrombin, the IC50 is > 100 µM. Also, in data set [11], the CC50 is > 1000 µM.
Take `CC(C)C[C@H](C=O)NC(=O)[C@@H](NS(=O)(=O)c1ccc2ccccc2c1)C(C)C`: the CC50 in data set [11] (read-out: LD50 (the source's name)) turned out to be 9.8 µM.
